In ChEMBL document CHEMBL2311311, “Synthesis and in vitro activity of 1,2,4-triazole-ciprofloxacin hybrids against drug-susceptible and drug-resistant bacteria” (Eur J Med Chem, 2013):
Values after ≈ are worked out from the molar mass of the structure shown.

Experiments:
Format in all cases: functional
Bacillus cereus = assay: Antimicrobial activity against Bacillus cereus ATCC 10876 by broth microdilution method
Method in brief: (§1)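 Inocula were saline (0.85% NaCl) suspensions at 0.5 McFarland (150 × 10⁶ CFU/mL). Compounds were first screened by agar dilution on Mueller-Hinton agar, and active ones then went to broth microdilution. MIC is the lowest concentration inhibiting growth. The negative control was medium containing DMSO at the final concentration, without compound.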

Escherichia coli = assay: Antimicrobial activity against Escherichia coli ATCC 25922 by broth microdilution method; method in brief: as §1
Bacillus subtilis = assay: Antimicrobial activity against Bacillus subtilis ATCC 6633 by broth microdilution method; method in brief: as §1
Pseudomonas aeruginosa = assay: Antimicrobial activity against Pseudomonas aeruginosa ATCC 9027 by broth microdilution method; method in brief: as §1
Staphylococcus aureus [1] = assay: Antimicrobial activity against Staphylococcus aureus ATCC 25923 by broth microdilution method; method in brief: as §1
Staphylococcus aureus [2] = assay: Antimicrobial activity against methicillin-resistant Staphylococcus aureus 14001 by broth microdilution method
Method in brief: (§2)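 Inoculum in sterile saline (0.85% NaCl), adjusted to 0.5 McFarland (150 × 10⁶ CFU/mL). Compounds first screened by agar dilution on Mueller-Hinton agar, then titrated by broth microdilution. Medium with DMSO at the final concentration and no compound served as negative control. MIC is the lowest concentration inhibiting growth. MBC is the lowest concentration giving >99.9% reduction in CFU of the initial inoculum.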

Staphylococcus aureus [3] = assay: Ratio of MBC to MIC for methicillin-resistant Staphylococcus aureus 14001 by broth microdilution method; method in brief: as §2
Proteus mirabilis = assay: Antimicrobial activity against Proteus mirabilis ATCC 12453 by broth microdilution method; method in brief: as §1
[4] = test system: Staphylococcus epidermidis; assay: Antimicrobial activity against Staphylococcus epidermidis ATCC 12228 by broth microdilution method; method in brief: as §1
Micrococcus luteus = assay: Antimicrobial activity against Micrococcus luteus ATCC 10240 by broth microdilution method; method in brief: as §1

Compound	MIC (Bacillus cereus) [µM]	MIC (Escherichia coli) [µM]	MIC (Bacillus subtilis) [µM]	MIC (Pseudomonas aeruginosa) [µM]	MIC (Staphylococcus aureus [1]) [µM]	MBC (Staphylococcus aureus [2]) [µM]	MIC (Staphylococcus aureus [2]) [µM]	Ratio (Staphylococcus aureus [3])	MIC (Proteus mirabilis) [µM]	MIC [4] [µM]	MIC (Micrococcus luteus) [µM]
COc1ccc(-n2c(-c3cccc(Cl)c3)nn(CN3CCN(c4cc5c(cc4F)c(=O)c(C(=O)O)cn5C4CC4)CC3)c2=S)cc1	0.36 (≈ 0.238 µg/mL)	0.023 (≈ 0.0152 µg/mL)	0.09 (≈ 0.0595 µg/mL)	0.36 (≈ 0.238 µg/mL)	1.48 (≈ 0.979 µg/mL)	0.74 (≈ 0.489 µg/mL)	0.74 (≈ 0.489 µg/mL)	1	0.023 (≈ 0.0152 µg/mL)	1.48 (≈ 0.979 µg/mL)	2.95 (≈ 1.95 µg/mL)
O=C(O)c1cn(C2CC2)c2cc(N3CCN(Cn4nc(-c5cccc(Cl)c5)n(-c5ccc(Br)cc5)c4=S)CC3)c(F)cc2c1=O	1.38 (≈ 0.98 µg/mL)	0.084 (≈ 0.0596 µg/mL)	0.34 (≈ 0.241 µg/mL)	1.38 (≈ 0.98 µg/mL)	5.51 (≈ 3.91 µg/mL)	5.51 (≈ 3.91 µg/mL)	2.76 (≈ 1.96 µg/mL)	2	0.17 (≈ 0.121 µg/mL)	5.51 (≈ 3.91 µg/mL)	10.1 (≈ 7.17 µg/mL)
O=C(O)c1cn(C2CC2)c2cc(N3CCN(Cn4nc(-c5cccc(Cl)c5)n(-c5cccc(I)c5)c4=S)CC3)c(F)cc2c1=O	0.16 (≈ 0.121 µg/mL)	0.02 (≈ 0.0151 µg/mL)	0.04 (≈ 0.0303 µg/mL)	0.16 (≈ 0.121 µg/mL)	1.29 (≈ 0.977 µg/mL)	5.16 (≈ 3.91 µg/mL)	0.64 (≈ 0.484 µg/mL)	8	0.04 (≈ 0.0303 µg/mL)	1.29 (≈ 0.977 µg/mL)	2.58 (≈ 1.95 µg/mL)
O=C(O)c1cn(C2CC2)c2cc(N3CCN(Cn4nc(-c5cccc(Cl)c5)n(-c5ccc(I)cc5)c4=S)CC3)c(F)cc2c1=O	1.29 (≈ 0.977 µg/mL)	0.08 (≈ 0.0606 µg/mL)	0.32 (≈ 0.242 µg/mL)	1.29 (≈ 0.977 µg/mL)	5.16 (≈ 3.91 µg/mL)	5.16 (≈ 3.91 µg/mL)	2.58 (≈ 1.95 µg/mL)	2	0.16 (≈ 0.121 µg/mL)	5.16 (≈ 3.91 µg/mL)	10.3 (≈ 7.8 µg/mL)
O=C(O)c1cn(C2CC2)c2cc(N3CCN(Cn4nc(-c5cccc(Cl)c5)n(-c5ccc(F)cc5F)c4=S)CC3)c(F)cc2c1=O	0.18 (≈ 0.12 µg/mL)	0.022 (≈ 0.0147 µg/mL)	0.09 (≈ 0.06 µg/mL)	0.36 (≈ 0.24 µg/mL)	0.73 (≈ 0.487 µg/mL)	0.73 (≈ 0.487 µg/mL)	0.73 (≈ 0.487 µg/mL)	1	0.022 (≈ 0.0147 µg/mL)	0.73 (≈ 0.487 µg/mL)	2.92 (≈ 1.95 µg/mL)
O=C(O)c1cn(C2CC2)c2cc(N3CCN(Cn4nc(-c5cccc(Cl)c5)n(-c5ccc(Cl)cc5Cl)c4=S)CC3)c(F)cc2c1=O	0.17 (≈ 0.119 µg/mL)	0.043 (≈ 0.0301 µg/mL)	0.043 (≈ 0.0301 µg/mL)	0.17 (≈ 0.119 µg/mL)	1.4 (≈ 0.98 µg/mL)	44.6 (≈ 31.2 µg/mL)	0.7 (≈ 0.49 µg/mL)	64	0.043 (≈ 0.0301 µg/mL)	0.7 (≈ 0.49 µg/mL)	2.78 (≈ 1.95 µg/mL)
O=C(O)c1cn(C2CC2)c2cc(N3CCN(Cn4nc(-c5cccc(Cl)c5)n(-c5cc(Cl)cc(Cl)c5)c4=S)CC3)c(F)cc2c1=O	5.58 (≈ 3.91 µg/mL)	0.7 (≈ 0.49 µg/mL)	1.4 (≈ 0.98 µg/mL)	11.2 (≈ 7.81 µg/mL)	22.3 (≈ 15.6 µg/mL)	44.6 (≈ 31.2 µg/mL)	22.3 (≈ 15.6 µg/mL)	2	0.7 (≈ 0.49 µg/mL)	22.3 (≈ 15.6 µg/mL)	44.6 (≈ 31.2 µg/mL)
Cn1c(-c2cccc(Cl)c2)nn(CN2CCN(c3cc4c(cc3F)c(=O)c(C(=O)O)cn4C3CC3)CC2)c1=S	0.21 (≈ 0.12 µg/mL)	0.053 (≈ 0.0302 µg/mL)	0.053 (≈ 0.0302 µg/mL)	0.1 (≈ 0.0569 µg/mL)	0.86 (≈ 0.489 µg/mL)	0.86 (≈ 0.489 µg/mL)	0.42 (≈ 0.239 µg/mL)	2	0.053 (≈ 0.0302 µg/mL)	0.86 (≈ 0.489 µg/mL)	1.72 (≈ 0.979 µg/mL)
O=C(O)c1cn(C2CC2)c2cc(N3CCNCC3)c(F)cc2c1=O [CIPROFLOXACIN]	0.36 (≈ 0.119 µg/mL)	0.024 (≈ 0.00795 µg/mL)	0.09 (≈ 0.0298 µg/mL)	0.72 (≈ 0.239 µg/mL)	2.96 (≈ 0.981 µg/mL)	5.92 (≈ 1.96 µg/mL)	1.48 (≈ 0.49 µg/mL)	4	0.045 (≈ 0.0149 µg/mL)	1.48 (≈ 0.49 µg/mL)	5.88 (≈ 1.95 µg/mL)
CN[C@H](CC(C)C)C(=O)N[C@H]1C(=O)N[C@@H](CC(N)=O)C(=O)N[C@H]2C(=O)N[C@H]3C(=O)N[C@H](C(=O)N[C@H](C(=O)O)c4cc(O)cc(O)c4-c4cc3ccc4O)[C@H](O)c3ccc(c(Cl)c3)Oc3cc2cc(c3O[C@@H]2O[C@H](CO)[C@@H](O)[C@H](O)[C@H]2O[C@H]2C[C@](C)(N)[C@H](O)[C@H](C)O2)Oc2ccc(cc2Cl)[C@H]1O [VANCOMYCIN]						2.7 (≈ 3.91 µg/mL)	0.68 (≈ 0.986 µg/mL)				
